In assay [1] the target is T1, Granzyme A (Homo sapiens) (UniProt P12544).
T1 sequence (whole entry): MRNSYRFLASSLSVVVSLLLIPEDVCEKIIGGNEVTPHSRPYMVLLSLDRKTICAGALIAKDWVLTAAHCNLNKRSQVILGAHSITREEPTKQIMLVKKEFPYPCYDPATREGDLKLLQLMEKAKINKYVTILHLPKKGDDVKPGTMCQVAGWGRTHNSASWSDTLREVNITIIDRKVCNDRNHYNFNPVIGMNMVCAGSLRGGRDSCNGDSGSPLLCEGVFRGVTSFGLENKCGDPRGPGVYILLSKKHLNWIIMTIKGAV
Description: Substrate activity at Granzyme A (unknown origin) expressed in Pichia pastoris incubated for 30 mins by fluorescence based assay.

The target of assay [2] is Granzyme B (Homo sapiens) (UniProt P10144). Description: Substrate activity at Granzyme B (unknown origin) expressed in Pichia pastoris assessed as compound hydrolysis at 200 uM incubated for 30 mins by fluorescence based assay relative to control.
Granzyme B (Homo sapiens), sequence (P10144 whole entry): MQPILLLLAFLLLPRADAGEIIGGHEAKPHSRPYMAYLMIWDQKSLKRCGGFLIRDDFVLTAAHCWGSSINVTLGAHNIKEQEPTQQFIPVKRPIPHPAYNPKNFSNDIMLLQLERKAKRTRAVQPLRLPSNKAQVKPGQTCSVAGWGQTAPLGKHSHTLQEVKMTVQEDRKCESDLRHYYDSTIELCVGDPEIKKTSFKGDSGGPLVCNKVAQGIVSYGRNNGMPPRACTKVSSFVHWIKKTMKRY
The target of assay [3] is T2, Granzyme K (Homo sapiens) (UniProt P49863).
T2 sequence (whole entry): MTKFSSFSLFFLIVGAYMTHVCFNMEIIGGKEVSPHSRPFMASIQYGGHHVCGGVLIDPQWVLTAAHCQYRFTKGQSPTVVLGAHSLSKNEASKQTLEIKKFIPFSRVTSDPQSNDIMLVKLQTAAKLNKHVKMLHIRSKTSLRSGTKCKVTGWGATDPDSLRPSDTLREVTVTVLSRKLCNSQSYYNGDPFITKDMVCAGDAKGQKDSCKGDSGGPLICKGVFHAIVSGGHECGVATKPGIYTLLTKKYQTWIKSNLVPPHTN
Description: Substrate activity at Granzyme K (unknown origin) expressed in Pichia pastoris assessed as compound hydrolysis at 200 uM incubated for 30 mins by fluorescence based assay relative to control. On the set-up: scale not given: the % may be the effect or the level left.

In assay [4] the target is T2, Granzyme K (Homo sapiens). As to the kind of experiment: Inhibition of Granzyme K (unknown origin) expressed in Pichia pastoris using GrKref substrate by spectrofluorometry relative to control. To be noted: concentration not given here. A digest of the protocol: (§1)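 Each enzyme preincubated 30 min at 37 °C with 10 μM compound, then its matched ACC substrate added (SK15 for GrA, GrKref, GrBref, Ac-KVPL-ACC for GrM, and the PR3 and hNE substrates). Enzyme levels: GrK 488 nM, GrB 18 nM, GrM 74 nM, hNE 3.3 nM, PR3 3.4 nM. Reference substrates at 200 μM. Fluorescence read at 355/460 nm; residual activity relative to an untreated enzyme control.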

Assay [5] has as its target T1, Granzyme A (Homo sapiens). Description: Inhibition of Granzyme A (unknown origin) expressed in Pichia pastoris using SK15 substrate by spectrofluorometry relative to control. To be noted: concentration not given here. A digest of the protocol: as §1
The target of assay [6] is T1, Granzyme A (Homo sapiens). Description: Inhibition of Granzyme A (unknown origin) expressed in Pichia pastoris assessed as second- order inhibition rate constant (Kobs/I ratio) pre-incubated with SK15 substrate for 15 mins before enzyme addition by spectrofluorometry. A digest of the protocol:
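Recombinant GrA at 350 nM, pre-warmed at 37 °C, added to SK15 substrate that had been preincubated 15 min at 37 °C with varied inhibitor or probe (inhibitor range 714–333 nM, SK15 10 μM). Tris/NaCl/CaCl2/Tween-20 buffer, pH 7.5. AMC-type fluorescence at 355/460 nm under pseudo-first-order conditions to give kobs/I. Mean of at least three experiments with standard deviation.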

Assay [7] addresses T3, Myeloblastin (Homo sapiens) (UniProt P24158).
T3 sequence (whole entry): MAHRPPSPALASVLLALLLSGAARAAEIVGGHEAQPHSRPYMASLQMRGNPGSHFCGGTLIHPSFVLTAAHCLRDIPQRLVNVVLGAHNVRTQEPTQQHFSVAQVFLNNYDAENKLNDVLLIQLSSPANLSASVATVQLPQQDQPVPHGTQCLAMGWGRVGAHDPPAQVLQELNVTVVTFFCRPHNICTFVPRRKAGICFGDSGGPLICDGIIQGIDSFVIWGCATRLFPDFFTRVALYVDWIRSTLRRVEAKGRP
Description: Inhibition of PR3 (unknown origin) expressed in Pichia pastoris using Ac-Glu(O-Bzl)-Lys(Ac)-Hyp(Bzl)-Nva-ACC substrate by spectrofluorometry relative to control. To be noted: concentration not given here. A digest of the protocol:
as §1

Assay [8] deals with T4, Neutrophil elastase (Homo sapiens) (UniProt P08246).
T4 sequence (whole entry): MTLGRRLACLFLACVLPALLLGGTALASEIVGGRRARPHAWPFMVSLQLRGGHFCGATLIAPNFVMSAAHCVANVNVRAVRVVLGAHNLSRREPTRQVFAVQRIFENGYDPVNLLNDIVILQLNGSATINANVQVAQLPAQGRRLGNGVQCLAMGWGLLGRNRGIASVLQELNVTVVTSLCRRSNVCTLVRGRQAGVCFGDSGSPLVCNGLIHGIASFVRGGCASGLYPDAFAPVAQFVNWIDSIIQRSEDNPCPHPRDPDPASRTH
Description: Inhibition of human neutrophil elastase expressed in Pichia pastoris using Ac-Arg(NO)2-Glu(Bzl)-Oic-Abu-ACC substrate by spectrofluorometry relative to control. To be noted: concentration not given here. The method in brief:
as §1

The target of assay [9] is Granzyme B (Homo sapiens) (UniProt P10144). Description: Inhibition of Granzyme B (unknown origin) expressed in Pichia pastoris using GrBref substrate by spectrofluorometry relative to control. To be noted: concentration not given here. A digest of the protocol:
as §1

The target of assay [10] is T5, Granzyme M (Homo sapiens) (UniProt P51124).
T5 sequence (whole entry): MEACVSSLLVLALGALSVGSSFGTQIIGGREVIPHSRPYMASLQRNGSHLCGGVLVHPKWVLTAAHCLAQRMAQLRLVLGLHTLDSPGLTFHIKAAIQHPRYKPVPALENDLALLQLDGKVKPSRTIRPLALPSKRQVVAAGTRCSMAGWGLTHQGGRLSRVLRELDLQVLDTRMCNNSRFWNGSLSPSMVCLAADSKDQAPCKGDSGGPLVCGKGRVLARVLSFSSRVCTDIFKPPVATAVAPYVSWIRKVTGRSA
As to the kind of experiment: Inhibition of Granzyme M (unknown origin) expressed in Pichia pastoris using Ac-Lys-Val-Pro-Leu-ACC substrate by spectrofluorometry relative to control. The note with it: concentration not given here. The method in brief: as §1

Active and inactive are the calls of the source. The calls are words filed in the database; no cut-off is given here. Non-standard residues stand in square brackets, D forms with d. Residues, ends and D or L forms follow the SMILES beside them. ξ: configuration not given here. *: point of attachment. Phe(4-guanidino) = N=C(N)Nc1ccc(C[C@H](N)C(=O)O)cc1; Oic(3aξ,7aξ) = O=C(O)[C@@H]1CC2CCCCC2N1; Phe(4-F) = N[C@@H](Cc1ccc(F)cc1)C(=O)O; ACC = NC(=O)Cc1cc(=O)oc2cc(N*)ccc12; Met(O) = CS(=O)CC[C@H](N)C(=O)O; Tic = O=C(O)[C@@H]1Cc2ccccc2CN1; X1 = Clc1cccc(Cl)c1C* Where only a bound is given, the exact number is not on record here.

Regarding `CC(=O)N[C@@H](CC[S+](C)[O-])C(=O)NCC(=O)N1CC(OCc2ccccc2)C[C@H]1C(=O)N[C@@H](CCCNC(=N)N)C(=O)Nc1ccc2c(CC(N)=O)cc(=O)oc2c1` (some centres not stated), the result in [1] was Active.

As for `CC(=O)N1Cc2ccccc2C[C@H]1C(=O)N[C@@H](CCc1nc2ccccc2s1)C(=O)N1C2CCCCC2C[C@H]1C(=O)N[C@@H](Cc1ccc(NC(=N)N)cc1)C(=O)Nc1ccc2c(CC(N)=O)cc(=O)oc2c1` (some centres not stated), the result in assay [1] was Active.

For `CC(=O)N1Cc2ccccc2C[C@H]1C(=O)NCC(=O)N1C2CCCCC2C[C@H]1C(=O)N[C@@H](CCCNC(=N)N)C(=O)Nc1ccc2c(CC(N)=O)cc(=O)oc2c1` (stereo partly drawn) (Ac-[Tic]G[Oic(3aξ,7aξ)]R-{ACC}), in [2], the result was inactive. The Activity in [3] is 20%.

With `CC(=O)N1Cc2ccccc2C[C@H]1C(=O)NC(CCc1nc2ccccc2s1)C(=O)N1C2CCCCC2C[C@H]1C(=O)N[C@@H](CCCNC(=N)N)C(=O)Nc1ccc2c(CC(N)=O)cc(=O)oc2c1` (some centres not stated), the outcome in [1] was Active.

Regarding `CC(=O)N[C@@H](CC[S+](C)[O-])C(=O)NCC(=O)N1CC(OCc2ccccc2)C[C@H]1C(=O)Nc1cccc(C(=O)Nc2ccc3c(CC(N)=O)cc(=O)oc3c2)c1` (some centres not stated), the outcome in assay [2] was Active.

As to `CC(=O)N[C@@H](CC[S+](C)[O-])C(=O)NCC(=O)N[C@@H](Cc1ccc(OCc2c(Cl)cccc2Cl)cc1)C(=O)N[C@@H](CCCNC(=N)N)C(=O)Nc1ccc2c(CC(N)=O)cc(=O)oc2c1` (stereo partly drawn) (Ac-[Met(O)]GY(X1)R-{ACC}), in assay [1], the outcome was Active.

With `CC[C@H](C)[C@H](NC(C)=O)C(=O)NCC(=O)N1C2CCCCC2C[C@H]1C(=O)N[C@@H](CCCNC(=N)N)C(=O)Nc1ccc2c(CC(N)=O)cc(=O)oc2c1` (stereo partly drawn) (Ac-IG[Oic(3aξ,7aξ)]R-{ACC}), the outcome in assay [2] and in assay [1] was Active.

As to `CC(=O)N[C@@H](CC[S+](C)[O-])C(=O)NCC(=O)N1CC(OCc2ccccc2)C[C@H]1C(=O)N[C@@H](Cc1ccc(NC(=N)N)cc1)C(=O)Nc1ccc2c(CC(N)=O)cc(=O)oc2c1` (some centres not stated), in assay [1], the outcome was Active.

With `CC(=O)N[C@@H](CC[S+](C)[O-])C(=O)NCC(=O)N[C@@H](Cc1ccc(OCc2c(Cl)cccc2Cl)cc1)C(=O)N[C@@H](Cc1ccc(NC(=N)N)cc1)C(=O)Nc1ccc2c(CC(N)=O)cc(=O)oc2c1` (some centres not stated) (Ac-[Met(O)]GY(X1)[Phe(4-guanidino)]-{ACC}), the outcome in [1] was Active.

For the compound `CC(=O)N[C@@H](CC[S+](C)[O-])C(=O)NCC(=O)N[C@@H](Cc1ccc(F)cc1)C(=O)N[C@@H](Cc1ccc(NC(=N)N)cc1)C(=O)Nc1ccc2c(CC(N)=O)cc(=O)oc2c1` (some centres not stated) (Ac-[Met(O)]G[Phe(4-F)][Phe(4-guanidino)]-{ACC}), the result in assay [1] was Active.

In the case of `CC[C@H](C)[C@H](NC(C)=O)C(=O)NCC(=O)N1C2CCCCC2C[C@H]1C(=O)N[C@@H](Cc1ccc(NC(=N)N)cc1)C(=O)Nc1ccc2c(CC(N)=O)cc(=O)oc2c1` (some centres not stated) (Ac-IG[Oic(3aξ,7aξ)][Phe(4-guanidino)]-{ACC}), the result in assay [1] was Active.

With `CC(=O)N[C@@H](CC[S+](C)[O-])C(=O)NCC(=O)N[C@@H](Cc1ccc(F)cc1)C(=O)N[C@@H](CCCNC(=N)N)C(=O)Nc1ccc2c(CC(N)=O)cc(=O)oc2c1` (stereo partly drawn) (Ac-[Met(O)]G[Phe(4-F)]R-{ACC}), in assay [1], the outcome was Active.

For `CC(=O)N1Cc2ccccc2C[C@H]1C(=O)NCC(=O)N1C2CCCCC2C[C@H]1C(=O)N[C@@H](Cc1ccc(NC(=N)N)cc1)C(=O)Nc1ccc2c(CC(N)=O)cc(=O)oc2c1` (some centres not stated) (Ac-[Tic]G[Oic(3aξ,7aξ)][Phe(4-guanidino)]-{ACC}), in assay [1], the result was Active.

As to `COC(=O)CCC(=O)N1Cc2ccccc2C[C@H]1C(=O)NCC(=O)N1C2CCCCC2C[C@H]1C(=O)NC(CCCNC(=N)N)P(=O)(Oc1ccccc1)Oc1ccccc1` (some centres not stated), the inhibition in assay [4], in [5], in assay [7], in assay [8], in assay [9] and in assay [10] was less than 20% throughout. In [6], the Ratio stood at 171000 s⁻¹ M⁻¹.

The values above are taken from ChEMBL document CHEMBL4342470, “Detection of Active Granzyme A in NK92 Cells with Fluorescent Activity-Based Probe” (J Med Chem, 2020).
